Like-named read-outs stand apart in the source and are kept apart here.
Legend:
[1] = Plasma teriparatide acetate pharmacokinetics after subcutaneous injection; assay type: in vivo, human
How it was run: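 Vials were reconstituted in saline at use. 28.2 μg was given sc into the abdomen; 56.5 μg sc into the upper arm, in Cohort 1 with saline at the other site. Plasma was drawn pre-dose and at 0.25–6 h post-dose on days 1 and 36, frozen, and assayed centrally by IRMA (LLOQ 21.46 pg/mL). Noncompartmental parameters; values below LLOQ set to zero for means; arithmetic mean ± SD.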

[2] = tested on: bone turnover markers (P1NP, OC, serum NTX, CTX, urine NTX); assay: Changes in trough values of bone turnover markers; assay type: in vivo, human; settings: for GMRs (trough to baseline) of serum P1NP and serum OC: 6 weeks, then steady until day 43; for GMRs (trough to baseline) of serum NTX, serum CTX, and urine NTX: after the 6-week treatments
How it was run: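 Healthy postmenopausal women received sc synthetic human PTH 1-34 or saline placebo for 6 weeks. Markers were sampled pre-dose on days 1, 8, 15, 22, 29 and 36 and on day 43. Serum P1NP and CTX were measured by ECLIA, OC by IRMA, serum and urine NTX by ELISA; CTX only on days 1, 8, 29 and 43. Samples were assayed centrally. GMR of log-transformed trough to baseline, with 95% CI, by ANOVA per group.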

[3] = tested on: healthy Japanese postmenopausal women; assay: Safety: incidence of adverse events; assay type: in vivo, human; settings: 6 weeks, n = 20
How it was run: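 Randomized, single-blind, saline placebo-controlled trial in healthy Japanese postmenopausal women, with sc dosing for 6 weeks. Adverse events came from self-report, interviews or other tests, with onset, severity, seriousness, outcome and drug relationship recorded. Coding used MedDRA v17.1 preferred terms. Vital signs, 12-lead ECG, haematology, blood biochemistry and urinalysis were also monitored.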

[4] = tested on: patients with osteoporosis; settings: TOWER trial, once-weekly 56.5 μg, cited from earlier work
[5] = tested on: subjects in the safety assessment population; settings: 24-month open-label once-weekly trial, cited from earlier work
[6] = tested on: subjects of phase 2b trial; settings: cited from earlier work
[7] = subjects with severe renal impairment (eGFR 15.0–29.9 mL/min/1.73 m^2); cited from earlier work
[8] = Cohort 1 BIW: 28.2 μg twice weekly sc, intervals 3, 4 days
[9] = Cohort 1 QW: 56.5 μg once weekly sc
[10] = Cohort 2 BIW: 28.2 μg twice weekly sc, intervals 2, 5 days
[11] = Cohort 3 BIW: 28.2 μg twice weekly sc, intervals 1, 6 days

With `CC[C@H](C)[C@H](NC(=O)[C@H](CCC(=O)O)NC(=O)[C@H](CO)NC(=O)[C@@H](NC(=O)[C@@H](N)CO)C(C)C)C(=O)N[C@@H](CCC(N)=O)C(=O)N[C@@H](CC(C)C)C(=O)N[C@@H](CCSC)C(=O)N[C@@H](Cc1cnc[nH]1)C(=O)N[C@@H](CC(N)=O)C(=O)N[C@@H](CC(C)C)C(=O)NCC(=O)N[C@@H](CCCCN)C(=O)N[C@@H](Cc1cnc[nH]1)C(=O)N[C@@H](CC(C)C)C(=O)N[C@@H](CC(N)=O)C(=O)N[C@@H](CO)C(=O)N[C@@H](CCSC)C(=O)N[C@@H](CCC(=O)O)C(=O)N[C@@H](CCCN=C(N)N)C(=O)N[C@H](C(=O)N[C@@H](CCC(=O)O)C(=O)N[C@@H](Cc1c[nH]c2ccccc12)C(=O)N[C@@H](CC(C)C)C(=O)N[C@@H](CCCN=C(N)N)C(=O)N[C@@H](CCCCN)C(=O)N[C@@H](CCCCN)C(=O)N[C@@H](CC(C)C)C(=O)N[C@@H](CCC(N)=O)C(=O)N[C@@H](CC(=O)O)C(=O)N[C@H](C(=O)N[C@@H](Cc1cnc[nH]1)C(=O)N[C@@H](CC(N)=O)C(=O)N[C@@H](Cc1ccccc1)C(=O)O)C(C)C)C(C)C` [teriparatide] the Tmax ([1]; human, plasma, sc, 28.2 ug) was ≤ 60 min, the half-life ([1]; human, plasma, sc, 28.2 ug) was 44.3 ± 6.12 min and the “accumulation of teriparatide acetate in plasma” value ([1]; multiple dosing of once-weekly 56.5 μg, 6 weeks) was “no accumulation”. For the same molecule, the “AUCinf and Cmax relative to the once-weekly 56.5-μg group” value ([1]; twice-weekly 28.2-μg groups) was “approximately half”, the “accumulation in the plasma” value ([1]; twice-weekly 28.2-μg injection treatment, regardless of dosing intervals, 6 weeks) was “not observed” and the “GMRs (trough to baseline) of serum P1NP and serum OC” value ([2]; all 3 twice-weekly 28.2-μg groups) was “similarly increased to day 29 or day 36”. The “GMRs (trough to baseline) of serum NTX, serum CTX, and urine NTX” value ([2]; all twice-weekly 28.2-μg groups) was “did not increase”, the “GMRs (trough to baseline) of serum P1NP and serum OC” value ([2]; once-weekly 56.5-μg group) was “similarly increased to day 29 or day 36” and the “GMRs (trough to baseline) of serum NTX, serum CTX, and urine NTX” value ([2]; once-weekly 56.5-μg group) was “did not increase”. The Abdominal pain [3, 8] was 0 (0.0) number of subjects (%), the “Adverse events, Total” value [3, 8] was 12 (60.0) number of subjects (%) and the Alanine aminotransferase increased [3, 8] was 0 (0.0) number of subjects (%). The Arthralgia [3, 8] was 0 (0.0) number of subjects (%), the Aspartate aminotransferase increased [3, 8] was 0 (0.0) number of subjects (%) and the Blood pressure decreased [3, 8] was 0 (0.0) number of subjects (%). The Chest discomfort [3, 8] was 0 (0.0) number of subjects (%), the Constipation [3, 8] was 0 (0.0) number of subjects (%) and the Dizziness [3, 8] was 1 (5.0) number of subjects (%). The Dyspepsia [3, 8] was 1 (5.0) number of subjects (%), the Feeling abnormal [3, 8] was 0 (0.0) number of subjects (%) and the Fractured coccyx [3, 8] was 1 (5.0) number of subjects (%). For the same molecule, the Gamma-glutamyltransferase increased [3, 8] was 0 (0.0) number of subjects (%), the Headache [3, 8] was 5 (25.0) number of subjects (%) and the Injection site erythema [3, 8] was 2 (10.0) number of subjects (%). For the same molecule, the Malaise [3, 8] was 2 (10.0) number of subjects (%), the Nasopharyngitis [3, 8] was 0 (0.0) number of subjects (%) and the Nausea [3, 8] was 9 (45.0) number of subjects (%). For the same molecule, the Pruritus [3, 8] was 0 (0.0) number of subjects (%), the Rash [3, 8] was 0 (0.0) number of subjects (%) and the Somnolence [3, 8] was 0 (0.0) number of subjects (%). The Vomiting [3, 8] was 4 (20.0) number of subjects (%), the Abdominal pain [3, 9] was 0 (0.0) number of subjects (%) and the “Adverse events, Total” value [3, 9] was 18 (90.0) number of subjects (%). For the same molecule, the Alanine aminotransferase increased [3, 9] was 2 (10.0) number of subjects (%), the Arthralgia [3, 9] was 1 (5.0) number of subjects (%) and the Aspartate aminotransferase increased [3, 9] was 1 (5.0) number of subjects (%). The Blood pressure decreased [3, 9] was 1 (5.0) number of subjects (%), the Chest discomfort [3, 9] was 0 (0.0) number of subjects (%) and the Constipation [3, 9] was 1 (5.0) number of subjects (%). The Dizziness [3, 9] was 3 (15.0) number of subjects (%), the Dyspepsia [3, 9] was 0 (0.0) number of subjects (%) and the Feeling abnormal [3, 9] was 0 (0.0) number of subjects (%). The Fractured coccyx [3, 9] was 0 (0.0) number of subjects (%), the Gamma-glutamyltransferase increased [3, 9] was 1 (5.0) number of subjects (%) and the Headache [3, 9] was 15 (75.0) number of subjects (%). For the same molecule, the Injection site erythema [3, 9] was 2 (10.0) number of subjects (%), the Malaise [3, 9] was 4 (20.0) number of subjects (%) and the Nasopharyngitis [3, 9] was 0 (0.0) number of subjects (%). The Nausea [3, 9] was 18 (90.0) number of subjects (%), the Pruritus [3, 9] was 0 (0.0) number of subjects (%) and the Rash [3, 9] was 0 (0.0) number of subjects (%). The Somnolence [3, 9] was 1 (5.0) number of subjects (%), the Vomiting [3, 9] was 14 (70.0) number of subjects (%) and the Abdominal pain [3, 10] was 1 (5.0) number of subjects (%). The “Adverse events, Total” value [3, 10] was 12 (60.0) number of subjects (%), the Alanine aminotransferase increased [3, 10] was 0 (0.0) number of subjects (%) and the Arthralgia [3, 10] was 0 (0.0) number of subjects (%). The Aspartate aminotransferase increased [3, 10] was 0 (0.0) number of subjects (%), the Blood pressure decreased [3, 10] was 0 (0.0) number of subjects (%) and the Chest discomfort [3, 10] was 1 (5.0) number of subjects (%). The Constipation [3, 10] was 0 (0.0) number of subjects (%), the Dizziness [3, 10] was 0 (0.0) number of subjects (%) and the Dyspepsia [3, 10] was 0 (0.0) number of subjects (%). For the same molecule, the Feeling abnormal [3, 10] was 1 (5.0) number of subjects (%), the Fractured coccyx [3, 10] was 0 (0.0) number of subjects (%) and the Gamma-glutamyltransferase increased [3, 10] was 0 (0.0) number of subjects (%). For the same molecule, the Headache [3, 10] was 4 (20.0) number of subjects (%), the Injection site erythema [3, 10] was 3 (15.0) number of subjects (%) and the Malaise [3, 10] was 0 (0.0) number of subjects (%). The Nasopharyngitis [3, 10] was 1 (5.0) number of subjects (%), the Nausea [3, 10] was 10 (50.0) number of subjects (%) and the Pruritus [3, 10] was 0 (0.0) number of subjects (%). For the same molecule, the Rash [3, 10] was 0 (0.0) number of subjects (%), the Somnolence [3, 10] was 0 (0.0) number of subjects (%) and the Vomiting [3, 10] was 5 (25.0) number of subjects (%). For the same molecule, the Abdominal pain [3, 11] was 0 (0.0) number of subjects (%), the “Adverse events, Total” value [3, 11] was 16 (80.0) number of subjects (%) and the Alanine aminotransferase increased [3, 11] was 0 (0.0) number of subjects (%). The Arthralgia [3, 11] was 0 (0.0) number of subjects (%), the Aspartate aminotransferase increased [3, 11] was 0 (0.0) number of subjects (%) and the Blood pressure decreased [3, 11] was 0 (0.0) number of subjects (%). The Chest discomfort [3, 11] was 0 (0.0) number of subjects (%), the Constipation [3, 11] was 0 (0.0) number of subjects (%) and the Dizziness [3, 11] was 0 (0.0) number of subjects (%). For the same molecule, the Dyspepsia [3, 11] was 0 (0.0) number of subjects (%), the Feeling abnormal [3, 11] was 0 (0.0) number of subjects (%) and the Fractured coccyx [3, 11] was 0 (0.0) number of subjects (%). For the same molecule, the Gamma-glutamyltransferase increased [3, 11] was 0 (0.0) number of subjects (%), the Headache [3, 11] was 6 (30.0) number of subjects (%) and the Injection site erythema [3, 11] was 13 (65.0) number of subjects (%). For the same molecule, the Malaise [3, 11] was 0 (0.0) number of subjects (%), the Nasopharyngitis [3, 11] was 0 (0.0) number of subjects (%) and the Nausea [3, 11] was 10 (50.0) number of subjects (%). The Pruritus [3, 11] was 1 (5.0) number of subjects (%), the Rash [3, 11] was 1 (5.0) number of subjects (%) and the Somnolence [3, 11] was 0 (0.0) number of subjects (%). The Vomiting [3, 11] was 6 (30.0) number of subjects (%), the “adverse events, subjects affected” value ([4]; 271 of 290 subjects) was 93.4% and the Malaise ([4]; n = 21 of 290) was 7.2%. The abdominal discomfort ([4]; n = 22 of 290) was 7.6%, the Vomiting ([4]; n = 33 of 290) was 11.4% and the Headache ([4]; n = 39 of 290) was 13.4%. The Nausea ([4]; n = 59 of 290) was 20.3%, the “adverse events, subjects affected” value ([5]; 181 of 189 subjects) was 95.8% and the abdominal discomfort ([5]; n = 25 of 189) was 13.2%. For the same molecule, the Malaise ([5]; n = 33 of 189) was 17.5%, the Headache ([5]; n = 37 of 189) was 19.6% and the Vomiting ([5]; n = 42 of 189) was 22.2%. For the same molecule, the Nausea ([5]; n = 69 of 189) was 36.5%, the “Incidence of adverse events” value ([6]; once-weekly 14.1-μg dosing group, 14 of 73 subjects) was 19.2% and the frequency of nausea ([6]; once-weekly 14.1-μg group, 4 of 73 patients) was 5.5%. The “Incidence of adverse events” value ([6]; once-weekly 28.2-μg dosing group, 14 of 75) was 18.7%, the frequency of nausea ([6]; once-weekly 28.2-μg group, 7 of 75) was 9.3% and the “Incidence of adverse events” value ([6]; once-weekly 56.5-μg dosing group, 30 of 72) was 41.7%. For the same molecule, the frequency of nausea ([6]; once-weekly 56.5-μg group, 15 of 72) was 20.8% and the elimination half-life [7] was “significantly prolonged”.

Reference: PMC7004090 (Clinical Pharmacology in Drug Development, 2019)
